Test results from ChEMBL document CHEMBL4422662, “Chemical Control of Mammalian Circadian Behavior through Dual Inhibition of Casein Kinase Iα and δ” (J Med Chem, 2019).
Calls of active or inactive are those of the source. The rule behind the calls is not given here.

Tests used:
[1] = biological target: T1, Casein kinase I isoform alpha/delta (Homo sapiens) (UniProt P48730+P48729); test: Inhibition of CK1alpha/CK1delta in human U2OS cells co-expressing Bmal1-dLuc assessed as modulation circadian clock by measuring drug level causing 1 hr circadian period lengthening measured every 100 mins by luminescence assay; format: cell-based
T1 sequence (P48729 whole entry, looked up, canonical isoform): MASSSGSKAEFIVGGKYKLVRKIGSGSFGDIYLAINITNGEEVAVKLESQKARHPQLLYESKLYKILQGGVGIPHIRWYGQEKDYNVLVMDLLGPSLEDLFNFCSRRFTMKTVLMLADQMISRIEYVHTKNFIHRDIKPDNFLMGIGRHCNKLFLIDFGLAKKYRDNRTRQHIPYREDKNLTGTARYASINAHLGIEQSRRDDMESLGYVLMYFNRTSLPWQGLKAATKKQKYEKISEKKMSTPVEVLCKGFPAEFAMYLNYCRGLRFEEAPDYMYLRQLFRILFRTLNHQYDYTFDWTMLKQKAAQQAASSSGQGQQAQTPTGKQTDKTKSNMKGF
T1 sequence (P48730 whole entry, looked up, canonical isoform): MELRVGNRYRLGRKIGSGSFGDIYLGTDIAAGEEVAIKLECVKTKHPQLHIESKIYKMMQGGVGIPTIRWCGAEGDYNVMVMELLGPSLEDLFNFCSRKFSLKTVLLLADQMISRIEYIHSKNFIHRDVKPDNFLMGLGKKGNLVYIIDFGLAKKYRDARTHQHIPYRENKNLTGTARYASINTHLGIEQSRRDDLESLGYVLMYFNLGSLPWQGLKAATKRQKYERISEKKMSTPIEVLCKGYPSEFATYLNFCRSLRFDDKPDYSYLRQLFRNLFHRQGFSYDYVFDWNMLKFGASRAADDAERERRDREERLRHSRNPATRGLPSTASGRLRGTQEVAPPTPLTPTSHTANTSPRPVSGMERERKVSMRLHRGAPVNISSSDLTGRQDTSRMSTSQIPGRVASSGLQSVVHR
How it was run: (§1)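 Bmal1-dLuc U2OS cells seeded at 2000 per well and grown 2 days in DMEM/10% FBS. Explant medium with 1 mM luciferin, 10 mM HEPES and 2% B27 (pH 7.2) added, with compounds at 8 μM to 1 nM (3-fold dilutions, final 0.7% DMSO). Luminescence read every 100 min. Period obtained by curve fitting, excluding the first 20 h. Value is the concentration giving the stated lengthening; mean of at least two independent determinations.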

[2] = biological target: T1, Casein kinase I isoform alpha/delta (Homo sapiens); test: Inhibition of CK1alpha/CK1delta in human U2OS cells co-expressing Bmal1-dLuc assessed as modulation circadian clock by measuring drug level causing 5 hrs circadian period lengthening measured every 100 mins by luminescence assay; format: cell-based; how it was run: as §1
[3] = biological target: T2, Casein kinase I isoform alpha (Homo sapiens, UniProt P48729); test: Inhibition of recombinant full length human GST-tagged CK1apha expressed in baculovirus at 5 uM using peptide as substrate after 3 hrs by kinase-glo luminescent assay
Target sequence in this assay (P48729 2-337 limits assumed): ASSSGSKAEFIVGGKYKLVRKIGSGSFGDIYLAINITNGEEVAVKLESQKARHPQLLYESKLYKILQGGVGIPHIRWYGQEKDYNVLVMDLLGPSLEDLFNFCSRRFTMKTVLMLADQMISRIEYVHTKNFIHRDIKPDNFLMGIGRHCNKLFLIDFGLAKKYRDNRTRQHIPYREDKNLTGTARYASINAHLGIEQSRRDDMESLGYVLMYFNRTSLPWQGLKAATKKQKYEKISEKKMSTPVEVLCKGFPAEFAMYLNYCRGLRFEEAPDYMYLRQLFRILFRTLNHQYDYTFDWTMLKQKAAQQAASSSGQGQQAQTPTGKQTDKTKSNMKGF

[4] = biological target: T3, Casein kinase I isoform delta (Homo sapiens, UniProt P48730); test: Inhibition of recombinant N-terminal human GST-tagged CK1delta (1 to 294 residues) expressed in Escherichia coli at 5 uM using RKKKAEpSVASLTSQCSYSS peptide as substrate after 3 hrs by kinase-glo luminescent assay relative to control
Target sequence in this assay (P48730 whole entry, looked up, the tested form may be a part, canonical isoform): as the sequence (P48730 whole entry, looked up, canonical isoform) above

[5] = biological target: CDK7/Cyclin H/MNAT1 (Homo sapiens) (UniProt P51946+P50613+P51948); test: Inhibition of recombinant full length C-terminal human His-tagged CDK7/cyclin H/N-terminal MAT1 expressed in baculovirus expression system at 5 uM using Cdk7/9 peptide as substrate after 3 hrs by kinase-glo luminescent assay relative to control
[6] = biological target: T2, Casein kinase I isoform alpha; test: Inhibition of CK1apha (unknown origin) at 5 uM relative to control
Target sequence in this assay (P48729 2-337 limits assumed): as the sequence (P48729 2-337 limits assumed) above

[7] = biological target: T3, Casein kinase I isoform delta; test: Inhibition of CK1delta (unknown origin) at 5 uM relative to control
Target sequence in this assay (P48730 whole entry, looked up, the tested form may be a part, canonical isoform): as the sequence (P48730 whole entry, looked up, canonical isoform) above

[8] = biological target: T4, Casein kinase I isoform alpha-like (Homo sapiens) (UniProt Q8N752); test: Inhibition of CK1alpha-like protein (unknown origin) at 5 uM relative to control
T4 sequence (whole entry): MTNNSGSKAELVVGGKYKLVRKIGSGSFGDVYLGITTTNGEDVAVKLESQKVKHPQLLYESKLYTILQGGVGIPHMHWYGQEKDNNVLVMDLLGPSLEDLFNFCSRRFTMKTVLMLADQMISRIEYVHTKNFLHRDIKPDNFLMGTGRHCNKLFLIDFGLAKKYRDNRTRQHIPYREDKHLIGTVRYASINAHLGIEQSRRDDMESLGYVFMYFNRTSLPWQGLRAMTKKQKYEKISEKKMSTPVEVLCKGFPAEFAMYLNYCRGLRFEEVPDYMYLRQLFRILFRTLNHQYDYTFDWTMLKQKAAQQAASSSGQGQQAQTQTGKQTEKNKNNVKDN

[9] = biological target: Casein kinase I isoform epsilon (Homo sapiens) (UniProt P49674); test: Inhibition of CK1epsilon (unknown origin) at 5 uM relative to control
[10] = biological target: Cyclin-dependent kinase 7 (Homo sapiens) (UniProt P50613); test: Inhibition of CDK7 (unknown origin) at 5 uM relative to control
Cyclin-dependent kinase 7 (Homo sapiens), sequence (P50613 whole entry): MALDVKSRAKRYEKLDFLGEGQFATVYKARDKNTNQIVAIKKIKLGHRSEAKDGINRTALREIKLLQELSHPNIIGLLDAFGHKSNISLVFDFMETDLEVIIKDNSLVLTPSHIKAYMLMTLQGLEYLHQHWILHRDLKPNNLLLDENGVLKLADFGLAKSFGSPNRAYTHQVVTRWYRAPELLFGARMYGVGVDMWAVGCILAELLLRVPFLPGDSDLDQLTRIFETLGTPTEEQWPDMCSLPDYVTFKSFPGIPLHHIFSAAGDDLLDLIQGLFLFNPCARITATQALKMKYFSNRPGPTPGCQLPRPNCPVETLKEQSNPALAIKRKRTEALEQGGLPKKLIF

[11] = biological target: Cyclin-dependent kinase 6 (Homo sapiens) (UniProt Q00534); test: Inhibition of CDK6 (unknown origin) at 5 uM relative to control
[12] = biological target: SRSF protein kinase 2 (Homo sapiens) (UniProt P78362); test: Inhibition of SRPK2 (unknown origin) at 5 uM relative to control
[13] = biological target: SRSF protein kinase 1 (Homo sapiens) (UniProt Q96SB4); test: Inhibition of SRPK1 (unknown origin) at 5 uM relative to control
SRSF protein kinase 1 (Homo sapiens), sequence (Q96SB4 whole entry): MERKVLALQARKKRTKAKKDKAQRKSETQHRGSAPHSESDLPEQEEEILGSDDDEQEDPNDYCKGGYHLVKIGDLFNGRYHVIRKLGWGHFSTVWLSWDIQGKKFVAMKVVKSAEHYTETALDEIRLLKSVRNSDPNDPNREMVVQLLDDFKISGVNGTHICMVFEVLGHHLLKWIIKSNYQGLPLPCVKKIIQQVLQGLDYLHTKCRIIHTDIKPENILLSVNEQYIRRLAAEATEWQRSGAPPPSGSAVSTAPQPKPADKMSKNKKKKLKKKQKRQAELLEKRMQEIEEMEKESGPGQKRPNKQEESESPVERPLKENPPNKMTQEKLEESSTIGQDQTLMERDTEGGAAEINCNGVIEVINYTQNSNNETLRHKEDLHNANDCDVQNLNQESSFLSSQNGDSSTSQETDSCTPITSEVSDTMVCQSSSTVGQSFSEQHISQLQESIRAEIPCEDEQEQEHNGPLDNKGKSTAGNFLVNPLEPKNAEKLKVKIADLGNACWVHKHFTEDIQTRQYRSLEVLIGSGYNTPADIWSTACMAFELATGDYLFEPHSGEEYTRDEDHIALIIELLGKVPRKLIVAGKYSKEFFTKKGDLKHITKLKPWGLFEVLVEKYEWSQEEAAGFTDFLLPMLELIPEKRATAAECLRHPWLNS

[14] = biological target: Dual specificity protein kinase CLK2 (Homo sapiens) (UniProt P49760); test: Inhibition of CLK2 (unknown origin) at 5 uM relative to control
Mus musculus [15] = test: Modulation of circadian rhythms in C57BL/6J mouse assessed as lengthening of time period of circadian behavior at 5 mM administered via infusion using osmotic pump by passive infrared sensor analysis; format: functional
How it was run: (§2)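 Male C57BL/6J mice, 8 weeks old, entrained to 12 h light:12 h dark and then released into constant darkness. Drug infused continuously into the lateral ventricle by osmotic mini-pump via a stereotaxic cannula (0.2 mm anterior, 1.4 mm lateral, 2.2 mm deep). Artificial cerebrospinal fluid infusion served as control, with buffer infusion afterwards. Movement recorded each minute by passive infrared sensor to derive period.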

Mus musculus [16] = test: Modulation of circadian rhythms in C57BL/6J mouse assessed as lengthening of time period of circadian behavior at 15 mM administered via infusion using osmotic pump by passive infrared sensor analysis; format: functional; how it was run: as §2
Mus musculus [17] = test: Reversible modulation of circadian rhythms in C57BL/6J mouse assessed as lengthening of time period of circadian behavior at 5 mM administered via infusion using osmotic pump followed buffer infusion by passive infrared sensor analysis; format: functional, organism-based; how it was run: as §2
[18] = biological target: T2, Casein kinase I isoform alpha; test: Inhibition of recombinant full length human GST-tagged CK1apha expressed in baculovirus using peptide as substrate after 3 hrs by kinase-glo luminescent assay
How it was run: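 Reaction held 1 ng/μL CKIα and 50 μM CKI peptide substrate in CKI buffer (40 mM Tris, 10 mM MgCl2, 0.5 mM DTT, 0.1 mg/mL BSA, pH 7.5). Final 5% DMSO from compound. Started with ATP (final 5 μM). Ran 3 h at 30 °C, then Kinase-Glo reagent added and luminescence recorded.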
Target sequence in this assay (P48729 whole entry, the tested form may be a part, canonical isoform): as the sequence (P48729 whole entry, looked up, canonical isoform) above

[19] = biological target: T5, Cyclin-dependent kinase 2 (Homo sapiens, UniProt P24941); test: Inhibition of CDK2 (unknown origin) after 3 hrs by kinase-glo luminescent assay relative to control
[20] = biological target: T3, Casein kinase I isoform delta; test: Inhibition of recombinant N-terminal human GST-tagged CK1delta (1 to 294 residues) expressed in Escherichia coli using RKKKAEpSVASLTSQCSYSS peptide as substrate after 3 hrs by kinase-glo luminescent assay relative to control
How it was run: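 CKI buffer: 40 mM Tris, 10 mM MgCl2, 0.5 mM DTT, 0.1 mg/mL BSA, pH 7.5. Compound added first (final 5% DMSO), then ATP to a final 5 μM. Incubated 30 °C for 3 h; remaining ATP read by Kinase-Glo luminescence.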
Target sequence in this assay (P48730 whole entry, the tested form may be a part, canonical isoform): as the sequence (P48730 whole entry, looked up, canonical isoform) above

CDK7/Cyclin H/MNAT1 = CDK7/Cyclin H/MNAT1 (Homo sapiens, UniProt P50613); test: Inhibition of recombinant full length C-terminal human His-tagged CDK7/cyclin H/N-terminal MAT1 expressed in baculovirus expression system using Cdk7/9 peptide as substrate after 3 hrs by kinase-glo luminescent assay relative to control
CDK7/Cyclin H/MNAT1, sequence (P51946 whole entry): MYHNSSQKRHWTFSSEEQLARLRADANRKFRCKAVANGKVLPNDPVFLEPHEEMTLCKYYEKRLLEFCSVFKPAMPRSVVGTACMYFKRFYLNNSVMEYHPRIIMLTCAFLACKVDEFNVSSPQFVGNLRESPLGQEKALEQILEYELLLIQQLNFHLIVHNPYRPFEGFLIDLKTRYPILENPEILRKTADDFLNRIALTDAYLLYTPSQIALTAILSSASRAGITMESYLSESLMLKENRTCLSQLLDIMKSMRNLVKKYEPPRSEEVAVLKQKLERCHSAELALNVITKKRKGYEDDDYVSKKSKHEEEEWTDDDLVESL
CDK7/Cyclin H/MNAT1, sequence (P50613 whole entry): as the sequence (P50613 whole entry) above
CDK7/Cyclin H/MNAT1, sequence (P51948 whole entry, further chain): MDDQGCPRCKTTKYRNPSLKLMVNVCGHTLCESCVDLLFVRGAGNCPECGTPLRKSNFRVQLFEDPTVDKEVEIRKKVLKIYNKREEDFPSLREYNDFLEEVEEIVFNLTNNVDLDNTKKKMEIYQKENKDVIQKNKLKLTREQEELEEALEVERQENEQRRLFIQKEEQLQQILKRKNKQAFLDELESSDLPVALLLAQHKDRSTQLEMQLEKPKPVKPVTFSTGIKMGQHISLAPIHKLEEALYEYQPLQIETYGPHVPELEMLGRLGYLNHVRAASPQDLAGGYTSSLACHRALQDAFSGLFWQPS
How it was run: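 CDK7 used at 5 ng/μL with 100 μM Cdk7/9 peptide substrate in CKI buffer (40 mM Tris, 10 mM MgCl2, 0.5 mM DTT, 0.1 mg/mL BSA, pH 7.5). ATP start at final 5 μM, 30 °C for 3 h, Kinase-Glo luminescence read-out.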

[21] = biological target: T6, Mitogen-activated protein kinase 1 (Homo sapiens, UniProt P28482); test: Inhibition of N-terminal GST-tagged recombinant full-length human MAPK1 expressed in Escherichia coli using MBP1 as substrate after 3 hrs by kinase-glo luminescent assay relative to control
T6 sequence (P28482 whole entry): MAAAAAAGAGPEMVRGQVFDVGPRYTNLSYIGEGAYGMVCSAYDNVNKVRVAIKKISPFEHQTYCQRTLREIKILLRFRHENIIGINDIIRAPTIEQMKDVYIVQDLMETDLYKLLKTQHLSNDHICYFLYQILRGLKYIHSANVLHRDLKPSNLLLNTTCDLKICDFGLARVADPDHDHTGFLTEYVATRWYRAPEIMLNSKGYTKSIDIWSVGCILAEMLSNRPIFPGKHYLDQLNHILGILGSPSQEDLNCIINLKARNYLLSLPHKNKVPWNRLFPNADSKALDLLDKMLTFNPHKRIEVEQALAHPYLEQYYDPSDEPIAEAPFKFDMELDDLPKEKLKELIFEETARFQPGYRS
How it was run: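 MAPK1 assayed as ERK2 at 1.5 ng/μL with 0.8 μg/μL MBP. ERK buffer: 50 mM Tris, 10 mM MgCl2, 0.5 mM DTT, 1 mM EGTA, pH 7.5. Compound at final 5% DMSO, then ATP (final 5 μM). Incubated 3 h at 30 °C; Kinase-Glo luminescence.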

[22] = biological target: T5, Cyclin-dependent kinase 2; test: Inhibition of CDK2 (unknown origin) at 5 uM after 3 hrs by kinase-glo luminescent assay relative to control
[23] = biological target: T6, Mitogen-activated protein kinase 1; test: Inhibition of N-terminal GST-tagged recombinant full-length human MAPK1 expressed in Escherichia coli at 5 uM using MBP as substrate after 3 hrs by kinase-glo luminescent assay relative to control
Mus musculus [24] = test: Modulation of circadian rhythms in C57BL/6J mouse assessed as lengthening of time period of circadian behavior at 1 mM administered via infusion using osmotic pump by passive infrared sensor analysis; format: functional; how it was run: as §2
Mus musculus [25] = test: Modulation of circadian rhythms in C57BL/6J mouse assessed as lengthening of time period of circadian behavior at 3 mM administered via infusion using osmotic pump by passive infrared sensor analysis; format: functional; how it was run: as §2

Compound	EC [1]	EC [2]	further results
CC(C)n1cnc2c(NCc3cccc(C(F)(F)F)c3)nc(N3CCC(O)CC3)nc21	1.98 µM	10.4 µM	
CC(C1CC1)n1cnc2c(N(C)Cc3cccc(C(F)(F)F)c3)nc(NCCN(C)C)nc21 (centres undefined)	inactive	inactive	
CCCCOc1nc(NCc2cccc(C(F)(F)F)c2)c2ncn(C(C)C)c2n1	6.39 µM	23.4 µM	
CC(C)n1cnc2c(NCc3cccc(C(F)(F)F)c3)nc(NCc3ccccc3)nc21	inactive	inactive	
COc1nc(NCc2cccc(C(F)(F)F)c2)c2ncn(C(C)C)c2n1	0.32 µM	2.39 µM	
CC(C)n1cnc2c(NCc3cccc(C(F)(F)F)c3)nc(N3CCCN(C)CC3)nc21	0.68 µM	5.8 µM	
CC(C)n1cnc2c(NCc3cccc(C(F)(F)F)c3)nc(NCCN(C)C)nc21	0.09 µM	0.9 µM	
CC(=O)N1CCN(c2nc(NCc3cccc(C(F)(F)F)c3)c3ncn(C(C)C)c3n2)CC1	1.03 µM	5.7 µM	
CC(C)n1cnc2c(NCc3cccc(C(F)(F)F)c3)nc(NCCN)nc21	0.58 µM	5.23 µM	
CC(C1CC1)n1cnc2c(NCc3cccc(C(F)(F)F)c3)nc(NCCN(C)C)nc21 (centres undefined)	0.022 µM	0.32 µM	inhibition [3]: Active; inhibition [4]: Active; inhibition [5]: Active; inhibition [6]: > 50%; inhibition [7]: > 50%; inhibition [8]: > 50%; inhibition [9]: > 50%; inhibition [10]: > 50%; inhibition [11]: > 50%; inhibition [12]: Active; inhibition [13]: Active; inhibition [14]: Active; Time (Mus musculus [15]): 0.15 h; Time (Mus musculus [16]): 0.15 h; Activity (Mus musculus [17]): Active; IC50 [18]: 1.8 µM; IC50 [19]: 37 µM; IC50 [20]: 3.6 µM; IC50 (CDK7/Cyclin H/MNAT1): 2.4 µM; IC50 [21]: 850 µM
CC(C)n1cnc2c(NCc3cccc(C(F)(F)F)c3)ncnc21	0.39 µM	3.4 µM	inhibition [3]: > 30%; inhibition [4]: > 30%; inhibition [22]: > 30%; inhibition [5]: > 30%; inhibition [23]: > 30%; Time (Mus musculus [24]): 0.05 h; Time (Mus musculus [25]): 0.1 h; Time (Mus musculus [15]): 0.1 h; Time (Mus musculus [16]): 0.15 h; IC50 [18]: 12 µM; IC50 [19]: 13 µM; IC50 [20]: 12 µM; IC50 (CDK7/Cyclin H/MNAT1): 32 µM; IC50 [21]: 59 µM
CC(C1CC1)n1cnc2c(NCc3cccc(C(F)(F)F)c3)ncnc21 (centres undefined)	0.09 µM	0.9 µM	
CC(C)n1cnc2c(NCc3cccc(C(F)(F)F)c3)nc(NC3CC3)nc21	1.62 µM	3.04 µM	
CC[C@H](CO)Nc1nc(NCc2cccc(C(F)(F)F)c2)c2ncn(C(C)C)c2n1	0.38 µM	3.76 µM	
CC(C)n1cnc2c(NCc3cccc(C(F)(F)F)c3)nc(NCCN3CCOCC3)nc21	1.65 µM	9.33 µM	
CC(C)n1cnc2c(NCc3cccc(C(F)(F)F)c3)nc(N3CCN(C)CC3)nc21	0.9 µM	3.66 µM	
CC(C1CC1)n1cnc2c(OCc3cccc(C(F)(F)F)c3)nc(NCCN(C)C)nc21 (centres undefined)	inactive	inactive	
CC(C)Oc1nc(NCc2cccc(C(F)(F)F)c2)c2ncn(C(C)C)c2n1	0.39 µM	2.75 µM	
COCC1CCCN1c1nc(NCc2cccc(C(F)(F)F)c2)c2ncn(C(C)C)c2n1 (centres undefined)	inactive	inactive	
CC[C@H](CO)Nc1nc(NCc2ccccc2)c2ncn(C(C)C)c2n1	0.96 µM	9 µM	
